# Screens as filed in PubChem BioAssay.
# In the library only some 2.6% were active in any assay of this set; here they are far more common.
# ASAP1 GAP inh = inhibitors of human ASAP1 ArfGAP activity, primary screen, biochemical, fluorescence polarization; 360,000 tested, 0.19% active; inhibition, % at 16.5 µM; ASAP1-stimulated ARF1 GTP hydrolysis, GDP FP detection; Arf-GAP with SH3 domain, ANK repeat and PH domain-containing protein 1 (Homo sapiens), …; in the data active = inhibition above about 25%;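 note: 0% = vehicle with enzyme and substrate and 100% = no enzyme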
# esBAF inh = Bmi1 luciferase reporter increase in mESCs, primary screen, esBAF inhibitor project, mouse ES cells, Bmi1 luciferase knock-in, single point. reporter increase, % at 12.5 µM. AID 602393, 2012. 24 h; 100% = twice the neutral-well signal. 350,000 tested, 2% active; in the data active = activation above about 40%;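 note: 0% = median of the plate's neutral control wells and 100% = double that signal; a rise in the Bmi1 reporter signal indicates esBAF inhibition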
# ARFGAP1 inh = inhibitors of rat ARFGAP1 GAP activity, primary screen, biochemical, fluorescence polarization, GDP tracer. ADP-ribosylation factor GTPase-activating protein 1 (Rattus norvegicus), Q62848. Arfgap1-stimulated ARF1 GTP hydrolysis, GDP FP detection. inhibition, % at 16.5 µM. 360,000 tested, 0.26% active. AID 651572, 2012;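 active = inhibition above a per-plate limit, mean inhibition of low control wells plus 3 SD, cut at about 25% in these data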;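 note: 0% = DMSO wells with enzyme and 100% = wells lacking Arfgap1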
# Target sequence (Q62848 1-136 limits assumed): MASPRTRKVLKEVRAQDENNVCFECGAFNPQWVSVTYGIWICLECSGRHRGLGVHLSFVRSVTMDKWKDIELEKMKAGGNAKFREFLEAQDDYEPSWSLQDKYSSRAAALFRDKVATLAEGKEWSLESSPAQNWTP
#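 Assay system: Rat Arfgap1 GAP domain (His6, aa 1-136), purified enzyme | Buffer or medium: HEPES 25 mM pH 7.5, NaCl 150 mM, MgCl2, DTT | Schedule: GTP hydrolysis reaction 2 h at 25 °C | Signal: FP of antibody-bound GDP Alexa 633 tracer, ex 620/em 688 nm | Measure: Percent inhibition of Arfgap1-stimulated GTP hydrolysis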
# SMARCA2 activ = SMARCA2 (BRM) function activators, primary screen, cell-based, luminescence, high throughput. activation, % at 9.1 µM. MG213 cells, MMTV-luciferase reporter, dexamethasone, overnight. 370,000 tested, 1% active; in the data active = activation above about 7.8%;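 note: 0% = vehicle wells and 100% = reference activator wells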
# An asterisk follows results filed as active; ? = inconclusive; / = no result given.
SMILES,ASAP1 GAP inh,esBAF inh,ARFGAP1 inh,SMARCA2 activ
COc1ccc(OC)c(Cc2nnc(CCC(=O)N3CCCCC3c3nccs3)o2)c1 (configuration not stated),/,48*,/,/
C[C@@H](N)C(=O)N[C@H]1CCC2C3CC=C4C[C@@H](O)CC[C@]4(C)C3CC[C@@]21C (some centres not stated),0,/,-2,-1
Cc1ccn2c(Cc3ccccc3)c(-c3ccc(F)cc3)nc2c1,-11,45*,-5,1
CCOC(=O)c1c(C)[nH]c(N=Nc2cccc(C)c2)c1C,-1,79*,-8,-1
O=C(c1cc(-c2ccccc2)nc2ccccc12)N1CCCC1,6,-3,9,-1
CC(=O)c1cccc(NC(=S)NC(=O)c2ccc(Br)cc2)c1,5,/,-1,1
CCCC1c2ccc(C)n2CCN1C(=O)Nc1ccccc1Cl (configuration not stated),-2,63*,8,4
COc1ccc(CN(C)C[C@@H]2Oc3ccc(NC(=O)Nc4ccc5c(c4)OCO5)cc3C(=O)N([C@@H](C)CO)C[C@H]2C)cc1,/,-3,/,/
C[C@H](CO)N1C[C@H](C)[C@H](CN(C)CC2CC2)Oc2ccc(NS(=O)(=O)c3cccs3)cc2CC1=O,/,-1,/,/
CNc1cnc(-c2ccsc2)cn1,-1,?,-8,1
Cc1ccccc1C(=O)O/N=C(\N)c1ccc([N+](=O)[O-])cc1,6,57*,-9,0
COc1ccc(S(=O)(=O)Nc2cccc3c2O[C@H](CN(C)S(=O)(=O)c2ccc(C)cc2)[C@H](C)CN([C@H](C)CO)C3=O)cc1,/,-2,/,/
COc1cccc(C#Cc2ccc([C@H]3[C@@H](C#N)N(C(=O)C4CC4)[C@@H]3CO)cc2)c1,/,-5,/,/
COc1ccc(-n2ncc3c(NCc4cccnc4)ncnc32)cc1,8,55*,-9,3
CCOC(=O)N(C)C[C@@H]1OCc2cn(nn2)CCCC(=O)N([C@@H](C)CO)C[C@@H]1C,/,4,/,/
Cn1cc(SCC(=O)Nc2nccs2)c2ccccc21,13,68*,-8,5
CCN1C(=O)/C(=C/c2ccc(N3CCCC3)cc2)NC1=S,4,49*,0,-2
CN(C)c1ccc(C(=O)OCc2ccccc2)cc1,-5,50*,7,-1
CC(C)Sc1nnc(Nc2ccccc2)s1,-2,43*,4,5
Cc1c(CC(C)C)nc(N)c(C#N)c1-c1ccccc1,5,87*,-3,0
C/C=C/c1cnc2c(c1)C(=O)N([C@@H](C)CO)C[C@H](C)[C@@H](CN(C)C(=O)Nc1ccc(OC)cc1)O2,/,-1,/,/
CN(C)c1ccnc(Oc2ccc(C(C)(C)C)cc2)c1C#N,5,52*,-6,1
Cc1cccc2cc3ccccc3nc12,3,/,11,-3
COc1ccc(OC)c(NC(=O)c2cc3sccc3n2C)c1,-1,16,-1,0
COc1ccc(C(=O)O/N=C(\N)c2ccc(Cl)cc2)cc1,-5,?,1,4
SMILES,ASAP1 GAP inh,esBAF inh,ARFGAP1 inh,SMARCA2 activ
CN1c2ccc(-c3ccccc3F)cc2[C@H]2[C@H](CCN2S(=O)(=O)c2ccccc2)[C@@H]1CO,/,-2,/,/
CC(=O)Nc1ccc2c(c1)C(=O)N(C)[C@H]1CC[C@H](CC(=O)NC3CCCCC3)O[C@@H]1CO2,/,0,/,/
CCN(CC)C(=S)SCC(=O)c1ccccc1,6,55*,10,5
CC1CCc2c(sc(NC(=O)COC(=O)C3CCCO3)c2C#N)C1 (configuration not stated),5,/,4,-3
COc1ccc(S(=O)(=O)N[C@H]2C=C[C@@H](CC(=O)NCc3ccccc3F)O[C@H]2CO)cc1,/,0,/,/
O=C1N=C(N2CCOCC2)S/C1=C\c1cccs1,20,11,-8,6
